According to ChEMBL document CHEMBL4513216, “Probing the Open Global Health Chemical Diversity Library for Multistage-Active Starting Points for Next-Generation Antimalarials” (ACS Infect Dis, 2020):

Experiment: Toxicity liver stage against HepG2, at 10uM
Type: cell-based
Set-up: test concentration 10 uM, cell line HepG2-A16-CD81EGFP
Conditions: human, HepG2-A16-CD81EGFP cells; read-out: INHIBITION
In short: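 Uninfected HepG2-A16-CD81EGFP cells, 3 × 10^3 per well, 1536-well, plated on prespotted compound at 10 μM final, parasite-free screening media added to match infected plates; puromycin 10 μM positive, DMSO 0.5% negative; run in parallel with 48 h PbLuc assay at 37 °C, 5% CO2; viability by CellTiter-Glo luminescence, normalized to controls.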

Row | Structure (SMILES) | cytotoxicity at 10 µM [%]
1 | Cc1nn(CC(O)CN2CCc3ccccc3C2)c(=O)c(C#N)c1C (stereo unspecified) | 8.27
2 | O=C(NCc1nncn1C1CCCCC1)C1COc2ccccc2O1 (stereo unspecified) | 2.83
3 | CC(=O)N1CCCN(CCCSCc2ccccc2)CC1 | -4.53
4 | Cc1ccc(C#N)c(N2CCC(c3nccn3CCN(C)C)CC2)n1 | -5.47
5 | O=c1oc(-c2ccc(F)cc2)nn1CC1CCCCO1 (stereo unspecified) | 2.35
6 | Cc1cnc(CN(C)C2CCN(CCn3cc(C#N)cn3)C2)o1 (stereo unspecified) | -5.45
7 | Cc1nc2c(C)cccc2cc1C(=O)N1CCC2(CCCNC2)C1 (stereo unspecified) | -10.3
8 | CN(Cc1ccncn1)C(=O)CCc1[nH]nc2c1CCCC2 | 3.11
9 | CC(C)(C)N1CC(C(=O)NCc2nc(C3CCCCC3)no2)CC1=O (stereo unspecified) | 1.08
10 | Cc1cccc(S(=O)(=O)N2CCCc3c(c(=O)n(C)n3C)C2)c1 | -2.08
11 | CS(=O)(=O)N1CCCC12CCCN(C(=O)c1ccc3c(c1)OCO3)C2 (stereo unspecified) | -144
12 | c1nnc(Nc2cncc(C3CCCN3)n2)s1 (stereo unspecified) | 3.58
13 | OCCN1CCC(CNCc2ccc(Br)cc2)CC1 | -8.29
14 | CN(C)c1ncccc1CNCc1cccc(O)c1 | 5.05
15 | Cc1c(Cc2ccccc2)c(O)nc2nc(N3CCOCC3)nn12 | 9.76
16 | CCC(C(=O)N1CCS(=O)(=O)CC1)n1cccn1 (stereo unspecified) | 1.28
17 | CSCc1cc(F)ccc1CNC(=O)N1CCCC1 | 5.58
18 | O=C(c1cc(C2CCCC2)no1)N1CC(O)C1 | -1.57
19 | CC(=O)N1CCO[C@@H]2CN(S(=O)(=O)c3ccccc3F)C[C@@H]2C1 | 12.6
20 | COCCN1CCC(CNC(=O)C2(c3cc(C)cc(C)c3)CCC2)C1 (stereo unspecified) | -7.4
21 | CCCOc1cc(CNC(=O)Nc2cccnc2N2CCCC2)ccn1 | -2.06
22 | Cc1ccc(C(=O)N2CCC3(CC2)COC(COc2ccccn2)C3)o1 (stereo unspecified) | -0.954
23 | CC(C)Oc1ccc(C(=O)Cn2cnnc2[S+](C)[O-])cc1 (stereo unspecified) | -4.68

Row | Structure (SMILES) | cytotoxicity at 10 µM [%]
24 | CC(Cn1cccn1)Nc1cnc2ccccc2n1 (stereo unspecified) | -7.67
25 | COc1ccc(C(=O)Nc2cccc(C(N)=O)c2)c(OC)n1 | -9.2
26 | CN(Cc1ccc2nsnc2c1)C(=O)Cn1ncc(N(C)C)cc1=O | 3.67
27 | COc1ccc(S(=O)(=O)N2CCC(OCc3ccccn3)C2)cc1Br (stereo unspecified) | 2.24
28 | COCCNC(=O)C1CN(Cc2nccs2)Cc2ccnn2C1 (stereo unspecified) | -72.7
29 | Cc1noc(C)c1CN(C)c1nc(C2CCCC2)nc2c1cnn2C | 22.2
30 | CN1CC(=O)N(c2cccc(F)c2)CC12CCN(Cc1cccnc1)C2 (stereo unspecified) | 9.69
31 | Cn1nc(C2CNCCO2)cc1CCOc1cccc(C(F)(F)F)c1 (stereo unspecified) | -1.02
32 | O=C1CCC2(CCCN(C(=O)c3cccs3)C2)N1 (stereo unspecified) | 6.88
33 | CC(=O)N(C)CC(=O)NC1(c2ccc(F)cc2)CCCC1 | 0.747
34 | COc1cccc(CNc2cnn(C)c(=O)c2Cl)c1 | -8.78
35 | O=C(CN1C=Nc2ccccc2S1(=O)=O)NCc1ccccc1 | -3.95
36 | COc1ccc(CN2CCCCC2Cn2nc(C)nc2C)cc1F (stereo unspecified) | -15
37 | CC(C)(C)C(=O)NC[C@H]1Cn2c(-c3ccccc3)cnc2CO1 | -3.69
38 | CC(=O)N1CCOCC(Cc2ccc3c(ccn3C)c2)C1 (stereo unspecified) | 4.3
39 | Cc1ncccc1C(=O)NC1CC(=O)N(CC(F)(F)F)C1 (stereo unspecified) | 1.2
40 | O=C(NCC(O)c1ccc(Cl)c(F)c1)NC1CC=CC1 (stereo unspecified) | -2.41
41 | NC(=O)c1cnn2c(C3CCCN(C4CCOCC4)C3)ccnc12 (stereo unspecified) | 4.34
42 | Cn1cc(C(=O)CC2CCCN2C(=O)c2coc3ccccc23)cn1 (stereo unspecified) | -0.65
43 | CCN(Cc1ccoc1)C(=O)NC1CCN(CC2CCCC2)CC1 | -6.11
44 | CN(Cc1cccc(F)c1)C(=O)CN1CCCC1CCc1ccccc1 (stereo unspecified) | -12
45 | CN(C)C(=O)[C@H]1CC[C@@H]2[C@@H](CCN2C(=O)N(C)C)O1 | 20.3
46 | CCc1nc(C2CCCN(C(=O)C3=NN(CC)C(=O)CC3)C2)no1 (stereo unspecified) | -9.28

Row | Structure (SMILES) | cytotoxicity at 10 µM [%]
47 | CC(=O)N1CCCCC[C@@H]2[C@@H]1[C@H](c1cccc(F)c1)CN2CCC(N)=O | -1.08
48 | CN(CCOc1ccc(F)cc1)S(=O)(=O)N1CCOCC1 | 7.71
49 | Cc1c(C(=O)NC2CCCOC2)nnn1-c1ccc(Cl)cc1F (stereo unspecified) | 8.55
50 | CC(C)N1CCC(N2CCCC(C(=O)NCC3(O)CCCCC3)C2)CC1 (stereo unspecified) | 2.59
51 | O=C(CCC1CCCO1)NCCCC(=O)Nc1ccc(Cl)cc1 (stereo unspecified) | -0.649
52 | COc1cc(CNCCn2ccnc2)cc2c1OCO2 | 5.17
53 | O=C(NCc1cccs1)[C@H]1CC[C@@H]2[C@@H](CCN2C2CCC2)O1 | -6.34
54 | Cn1ccc(C(=O)N2CCC(Cc3ccc4ncccc4c3)CC2)n1 | 13.7
55 | Cc1ccoc1CNC(C)c1nnc2n1CCCC2 (stereo unspecified) | -12.6
56 | CC(=O)Nn1ccc2c(nnc3c(-c4ccccc4)cnn32)c1=O | 3.06
57 | CC(O)CN1CCN(C(=O)c2cccn2Cc2ccccc2)CC1 (stereo unspecified) | -8.87
58 | CN(Cc1noc2c1CCCC2)C(=O)Nc1cccc(S(N)(=O)=O)c1 | -4.32
59 | COCCN1C(=O)[C@@H]2CC[C@H]1CN(S(=O)(=O)c1ccc(OC)cc1)C2 | 6.35
60 | Cn1cc(Br)c(=O)c(NS(=O)(=O)c2ccccc2F)c1 | -2.62
61 | OC1(CNc2ccc(Br)cn2)CCSCC1 | 5.63
62 | CC(C)(C)c1cc(NC(=O)CN(Cc2cccs2)Cc2cccs2)on1 | 14.2
63 | COCCc1noc(CN(C)C2CCCN(c3cccnn3)C2)n1 (stereo unspecified) | -8.64
64 | CN(CCc1ccccn1)C(=O)c1cn(CCN2CCNCC2)nn1 | -8.48
65 | CN(C)CCCn1cnc2cc(NC(=O)c3n[nH]c4c3CCC4)ccc21 | -5.3
66 | CCc1noc(CN2CCN(CC(O)c3ccccc3)CC2)n1 (stereo unspecified) | 1.19
67 | CCN1C[C@H]2N(c3ncccn3)CCC[C@@]2(C(=O)NCC2CC2)C1 | -97.3
68 | CN(C(=O)c1ccc(NC(=O)c2cc[nH]n2)cc1)C1CCCCC1 | -2.98
69 | COc1ccc(OCC2CCCN(c3nc(CO)cs3)C2)cc1 (stereo unspecified) | -0.715

Row | Structure (SMILES) | cytotoxicity at 10 µM [%]
70 | Cn1cc(CN2CCCN(C(=O)c3ccc4c(c3)COC4)CC2)cn1 | -4.27
71 | CN(C)Cc1cnn(-c2ccccc2C(=O)N(C)Cc2ccccc2)c1 | -6.54
72 | O=C(NCc1cc[nH]n1)NCC(O)c1ccc(F)cc1 (stereo unspecified) | -12
73 | c1ccc(OC2COC3(CCN(CC4CC4)CC3)C2)nc1 (stereo unspecified) | -75.2
74 | CN(CCc1cccs1)CCc1nccs1 | -5.81
75 | O=C(CSc1nnc(N2CCNCC2)s1)Nc1ccccc1 | 2.84
76 | Cc1ccc(CN2CCC3(CC2)CCN(C(=O)c2cccnc2)C3)o1 | -93.3
77 | O=c1c(Cc2ccc(Cl)cc2Cl)c(O)ccn1CC1CC1 | 13.6
78 | COc1ccc(CC2CN(C(=O)c3ocnc3C)CCO2)cc1 (stereo unspecified) | 11.4
79 | CCn1ccnc1CN1CCN(c2nccc(OC)n2)CC1C (stereo unspecified) | -17.9
80 | COc1ccccc1CC(=O)N1CCCC1Cn1nc(C)cc1C (stereo unspecified) | -9.37
81 | CNS(=O)(=O)c1cccc(C(C)NCc2ccc(F)cc2F)c1 (stereo unspecified) | 12.8
82 | Cc1cc(NC(=O)NCc2ccccn2)n(C)n1 | 2.14
83 | CCN(CC)CC(=O)Nc1ccc(-n2ccc(C(N)=O)n2)cc1 | -6.9
84 | CS(=O)(=O)N1CCC(OCCCc2ccccc2)C1 (stereo unspecified) | 8.13
85 | CC(C)c1ncc(CN2CCCC2c2[nH]ncc2C(=O)N(C)C)cn1 (stereo unspecified) | 0.974
86 | CC(C)c1noc(CS(=O)(=O)CC(=O)NCc2cccs2)n1 | 2.71
87 | O=C(NC1CC1)C1CCN(Cn2nc(-c3ccccc3)oc2=O)CC1 | 15
88 | Cc1nc(C2CCCN2C(=O)c2csc3c2CCCC3)no1 (stereo unspecified) | -10.3
89 | CCc1nc(CN2CCCN(C(=O)c3occc3C)CC2)cs1 | -21.9
90 | CN(Cc1cn2c(n1)CN(Cc1ccc(F)cc1)CC2)Cc1ccco1 | -77
91 | Cc1cc(C)n(CC2CCCN2C(=O)c2cccn3ccnc23)n1 (stereo unspecified) | -7.45
92 | CNC(=O)NCC(CO)Cc1ccccc1OC(F)(F)F (stereo unspecified) | 5.97

Row | Structure (SMILES) | cytotoxicity at 10 µM [%]
93 | CCC(C)NC(=O)CCNC(=O)c1c[nH]cc1-c1cccc(OC)c1 (stereo unspecified) | 6.98
94 | Cc1ccccc1CN1CCC(CNC(=O)Cn2cncn2)CC1 | 3.83
95 | COCC(=O)N1CCC(Nc2ccnc3ccc(Cl)cc23)CC1 | 5.78
96 | Cc1cc(C)n(CC2CCCCN2CCCS(N)(=O)=O)n1 (stereo unspecified) | 6.28
97 | CCOCC1CN(S(C)(=O)=O)Cc2cnn(C)c21 (stereo unspecified) | -15.4
98 | Cn1cc(N)c(-c2nnc3n2CCCC3)n1 | -6.83
99 | CCN(CC(=O)N(C)C)C(=O)C(C)(C)c1ccc2c(c1)OCCO2 | 1.22
100 | CN(C)C(CNC(=O)NCCS(C)(=O)=O)c1ccco1 (stereo unspecified) | 4.41
101 | COC(=O)CCC(=O)NCc1cccnc1N1CCc2ccccc2C1 | -8.09
102 | COCC(=O)N1CCC2(CC1)NC(=O)c1ccccc12 | 3.15
103 | c1cncc(CN2C[C@H]3CCC[C@@H](CNc4cnccn4)[C@H]3C2)c1 | -2.1
104 | Cc1ccc(C(=O)Nc2nc(C)no2)cc1 | -1.81
105 | O=C(NC1CC1)c1cc(C(F)(F)F)cc(C(F)(F)F)n1 | 6
106 | CCc1cnc(N2C[C@H]3CN(Cc4csc(C)n4)C(=O)[C@H]3C2)nc1 | 9.43
107 | Cc1oc(-c2ccoc2)nc1CN1CCC[C@H]1CO | -16.5
108 | CCCNC(=O)C[C@@H]1CCN(C(=O)c2cccnc2)C[C@@H]1CC | -0.171
109 | CCNC(=O)[C@@H]1C[C@H](N)CN1c1cc(C(F)(F)F)nc(N(C)C)n1 | -14.1
110 | COc1c(CNC2CCN(c3ccccn3)CC2)c(C(C)C)nn1C | -8.06
111 | COCCNC(=O)[C@H]1CN(Cc2cccs2)C[C@H]2OCC[C@@H]12 | 4
